Measured values taken from ChEMBL document CHEMBL4513216, “Probing the Open Global Health Chemical Diversity Library for Multistage-Active Starting Points for Next-Generation Antimalarials” (ACS Infect Dis, 2020).

Test: Toxicity liver stage against HepG2, at 10uM
Assay type: cell-based
Set-up: test concentration 10 uM, cell line HepG2-A16-CD81EGFP
Conditions: human, HepG2-A16-CD81EGFP cells; read-out: INHIBITION
How it was run: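 Uninfected HepG2-A16-CD81EGFP cells, 3 × 10^3 per well, 1536-well, plated on prespotted compound at 10 μM final, parasite-free screening media added to match infected plates; puromycin 10 μM positive, DMSO 0.5% negative; run in parallel with 48 h PbLuc assay at 37 °C, 5% CO2; viability by CellTiter-Glo luminescence, normalized to controls.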

Compound | cytotoxicity at 10 µM
CCc1cc(NCCNC(=O)c2cccnc2)n2nc(C)c(C)c2n1 | -3.05%
CNC(=O)c1nc(CN2CCOC(Cc3ccc(F)cc3)C2)no1 (stereo not given) | -2.28%
O=C(c1ccsc1)N1C[C@@H]2CCN(C(=O)c3cscn3)[C@@H]2C1 | 0.0861%
O=C(NCC1Cn2nnc(-c3ccoc3)c2CO1)c1ccc[nH]1 (stereo not given) | 2.61%
O=C(c1ccc2ccccc2n1)N1CCC2(CCN2c2ncccn2)C1 (stereo not given) | -114%
CC(C)(C)c1coc([C@@H]2COCCN2Cc2ccccc2)n1 | 2.72%
Cc1c(-c2ccccc2)ncn1CCCNc1cccnc1 | 2.06%
CN(Cc1ccncc1)C1COC2(CCN(Cc3ccccn3)CC2)C1 (stereo not given) | -103%
COc1ccc(CN2CC[C@H]3CO[C@H](CNC(=O)N(C)C)[C@H]3C2)cc1 | 1.07%
COC(=O)c1cc(NS(=O)(=O)c2cn(C)cn2)c(F)cc1F | 14.8%
CCC(O)CN1CCN(C(=O)Cc2ccc(OC)cc2OC)CC1 (stereo not given) | -23.8%
Cc1ccc2nc(CN3CCCCC3C(=O)N3CCOCC3)cn2c1 (stereo not given) | 3.13%
Cc1occc1CNC(=O)C1(C)CCCN1C(=O)c1ccccc1 (stereo not given) | -9.34%
CC(O)(CN1CCC(O)CC1)c1cccc(C(F)(F)F)c1 (stereo not given) | -0.0552%
CC(Oc1cccc(F)c1)C(=O)N(CC(N)=O)C1CCCC1 (stereo not given) | -1.21%
Cc1ccc(C(=O)NC2CCCCNC2=O)c(=O)[nH]1 (stereo not given) | -5.49%
O=C(C1CCCC1)N1CC2(CCCN(C3COC3)C2)Cc2ccccc21 (stereo not given) | 9.96%
c1csc(-c2noc(CNCCn3cccn3)n2)c1 | -8.21%
Cc1nc(C2CCNCC2)cc(N(C)Cc2cc3cc(F)ccc3[nH]2)n1 | -10.7%
CCn1c(CC2CCN(C(=O)c3cc(CC(C)C)on3)CC2)n[nH]c1=O | -2.7%
CCn1cc(CN2CCCN(C(=O)C3(C#N)CCCCC3)CC2)cn1 | -53.5%
N#Cc1cccnc1OC1CCN(S(=O)(=O)c2c(F)cccc2F)CC1 | 5.45%

Compound | cytotoxicity at 10 µM
c1cnc(-c2noc(C3CN(Cc4ccsc4)C3)n2)cn1 | 0.435%
CCN(CC)C(=O)CSc1ccc(C(F)(F)F)cn1 | 12.7%
COc1cc(CN(C)CCc2ccncc2)c(SC)cc1OC | -2.92%
CC(=O)N1CCN(S(=O)(=O)c2ccc(C)c(F)c2)CC1 | -9.42%
O=S(=O)(c1ccccc1Cl)N1CCc2nc(C3CCNCC3)ncc2C1 | 14.2%
Cn1cc(CN2CCc3onc(COCC4CC4)c3C2)cn1 | 6.35%
CC(=O)N1CCCC(c2nc(N(C)C)ncc2-c2cccc(F)c2)C1 (stereo not given) | -34.8%
CCS(=O)(=O)N1C[C@@H](c2nnc(C)o2)C[C@H]2OCC[C@H]21 | 1.36%
CN(C)c1cnn(Cc2nc3ccccc3n2C)c(=O)c1 | 10.9%
Cc1nc(C2CCCN2C(=O)c2ccc(N(C)C)nn2)no1 (stereo not given) | -12.9%
CC(C)N(Cc1cccc(Cl)c1)Cc1nnsc1Cl | 2.56%
CN1CCCCC[C@@H]2[C@@H]1[C@H](c1ccccc1)CN2C(=O)c1ccccn1 | -24.5%
Cc1nn(C)c(C)c1CCC(=O)N1CCc2sccc2C1 | 16.3%
CCN(CC)S(=O)(=O)CCNC(=O)c1cc2cccc(F)c2o1 | -3.12%
CC(C)(CNc1cn[nH]c(=O)c1Cl)c1ccc2c(c1)OCCO2 | 2%
Cc1nnc([C@H]2C[C@@H]3CCN(C(=O)C4CCOCC4)C[C@H]3O2)[nH]1 | 16.5%
Cc1cnc(C(=O)N2CCC3(CCN3Cc3ccc(F)cc3)C2)cn1 (stereo not given) | -104%
O=C(NC1CC1)NC(c1ccc(F)cc1)C1CC1 (stereo not given) | -0.158%
COc1ccc(-n2ncc3c2NC(=O)CSC3CC(C)C)cc1 (stereo not given) | -0.418%
CC(C)N1CCc2c(CN(C)Cc3ccco3)cncc2C1 | -2.39%
CN1CCN(C[C@@H]2OC[C@H]3CN(Cc4ccsc4)CC[C@H]32)CC1 | -11%
O=C(c1ccco1)N1CCC[C@]2(C[C@H](Oc3ncccc3F)CO2)C1 | 2.49%

Compound | cytotoxicity at 10 µM
CCC(CC)N1CCC(c2[nH]ncc2S(C)(=O)=O)C1 (stereo not given) | -3.51%
CCn1cnnc1C1CCN(C(=O)Cc2ccc(OC)c(F)c2)CC1 | -7.54%
Cc1cnc(CN(C)C2CCN(CC(=O)Nc3nncs3)C2)o1 (stereo not given) | 1.76%
Cc1ccnn1-c1ccc(C(=O)N2CCN(c3cnccn3)CC2)cc1 | -2.31%
O=C(Cn1ccc2ccc(Br)cc21)NCc1ccc(C(=O)O)cc1 | 6.46%
CN1CCC(NC(=O)Nc2ccc(Br)c(F)c2)C1=O (stereo not given) | -147%
CCC(NC(=O)c1ccco1)c1ccccc1OCC(=O)N1CCCC1 (stereo not given) | 4.9%
CC(=O)N1CCN(c2cc(N3CCOCC3)cnn2)CC1 | -7.09%
CNCCCNc1nc(C2CCCC2)nc2c1cnn2C | 6.63%
CN(C)c1cncc(C2CCN(CC3(O)CCCCC3)CC2)n1 | -30%
CS(=O)(=O)N1CCCC12CCCN(C(=O)c1ccno1)C2 (stereo not given) | -172%
Cc1nc(NC2CCOCC2)cc(C2CCN2S(C)(=O)=O)n1 (stereo not given) | 2.31%
CCOCc1ccccc1CNc1ccc2nncn2n1 | 0.84%
CCC1(CC)CC(=O)N(CC(O)c2cccc(Br)c2)C1=O (stereo not given) | 3.89%
CC(NC(=O)NCCCN(C)S(C)(=O)=O)c1cccc(Cl)c1 (stereo not given) | 3.44%
COc1ccccc1CC(=O)N1CCCC(c2nccn2CC(N)=O)C1 (stereo not given) | 12.9%
CN(C)C(=O)Cc1ccccc1NCc1nc(Cc2ccccc2)no1 | 1.9%
CNC(=O)c1ccc(CNC(=O)c2ccc(Cl)cc2F)cc1 | 5.66%
COc1cccc(Cn2[nH]c(C)c3c(NC(=O)C(C)OC)nnc2-3)c1 (stereo not given) | -2.03%
CCc1n[nH]c(C2CN(C(=O)c3ccnc(N(C)C)c3)CCO2)n1 (stereo not given) | 6.66%
CN(CC1CC1)c1ccc2ccc(C(=O)NC3CCCCC3)cn12 | -0.567%
CCN1CCN(C2CCN(Cc3ncc(C(C)(C)C)o3)CC2)C1=O | 2.05%

Compound | cytotoxicity at 10 µM
Cc1nn(C)c(Cl)c1C1CCCN1Cc1noc(C2CC2)n1 (stereo not given) | -1.64%
Cn1cc(-c2cnc(N3CCCC3)nc2)cc1C(=O)N1CCOCC1 | -3.87%
CC(C)c1cc(C(=O)N2CCN(c3ncc4c(n3)CCOC4)CC2)on1 | 1.57%
Cc1nc(NC(=O)OC(C)(C)C)sc1C(N)=O | -14.4%
Cc1nccc(C2CCCCN2Cc2cccc(F)c2)n1 (stereo not given) | -11.6%
O=C(Cn1nc(-c2ccc(F)cc2)oc1=O)NCc1ccncc1 | -9.21%
CCCN1CCC2(C1)c1ccccc1S(=O)(=O)N2C (stereo not given) | 9.04%
Cc1ncsc1C(=O)NCCNc1cnccn1 | 0.00742%
Cn1ccc(C(=O)NCc2ccc(N3CCCCCC3)nc2)cc1=O | -3.18%
O=C(NCC(F)(F)F)C1CSCN1S(=O)(=O)c1ccc(F)cc1 (stereo not given) | 1.85%
Cc1ncsc1CN1CCn2c(COCC3CC3)cnc2C1C (stereo not given) | -1.82%
Cc1ccc(S(=O)(=O)N2CSCC2C(=O)NCC(F)(F)F)cc1C (stereo not given) | -0.855%
CCC1CN(C(=O)c2ccccc2C(C)=O)CCN1C(C)C (stereo not given) | 0.684%
N#Cc1ccc(OCCN2CCc3cncnc3C2)cc1 | -9.96%
COc1ccc(C2CCCN2c2ccc(C#N)cn2)c(OC)c1 (stereo not given) | -3.42%
O=C(CCCn1nnc(-c2ccc(F)cc2)n1)N1CCOCC(CO)C1 (stereo not given) | 16.2%
O=C(CCCc1nnc(-c2ccccc2)o1)N1CCN(CCO)CC1 | -6.31%
CCn1c(CNC(=O)c2ccc(N(C)C)nc2)nc2ccccc21 | 4.5%
CN(CCc1ccccn1)C(=O)CCC1CCCN(c2cnccn2)C1 (stereo not given) | 4.13%
COc1ccc(CC(=O)NCC(O)c2sccc2C)cc1OC (stereo not given) | 11.4%
COc1ccc2c(c1)nc1n2[C@@H](CNC(=O)c2ccccn2)COC1 | -3.03%
O=C(NCC1CCOC1)c1csc(-c2ccco2)n1 (stereo not given) | -6.49%

Compound | cytotoxicity at 10 µM
COc1ccc2c(O)c(NC(=O)NCC3CC3)cnc2c1 | -0.799%
Cc1nc[nH]c1CN1CCN(C(=O)c2cccs2)[C@H]2CS(=O)(=O)C[C@H]21 | -0.0714%
CC(C)CNC(=O)N1CCC2(CCCO2)C1 (stereo not given) | 12.9%
COc1ccc(N(CCC(N)=O)C(=O)CSc2ccc(Cl)cc2)cc1 | -4.37%
CC(=O)c1cnc(NCCN2CCCC2)nc1C | -3.73%
Cc1ccccc1-c1cc(NC(=O)CC(C)C)n(CCO)n1 | 7.47%
O=C1CO[C@H]2CN(S(=O)(=O)c3ccccc3)C[C@H]2N1CC1CCCCC1 | 3.36%
O=C(NCCNc1ccc(C(F)(F)F)cn1)c1ccc(Br)cc1 | -6.28%
Nc1cc(-c2cc(C(=O)O)ccc2Cl)c2cc[nH]c2n1 | 1.94%
CC(C)OCCS(=O)(=O)N1CCN(Cc2ccco2)CC1 | -11.3%
O=C(NCC(O)c1cccc(F)c1)C1CCN(C(=O)C2CCC2)CC1 (stereo not given) | 4.43%
CCn1ncc(S(=O)(=O)NC(C)c2cc(OC)ccc2OC)c1C (stereo not given) | -4.48%
CN(C)CCNCC1CCOC(C)(C)C1 (stereo not given) | -9.35%
O=C1COC2(CCN(Cc3cccs3)CC2)CN1c1cccnc1 | -125%
Cn1cc(CN2CCc3ncnc(N4CCOCC4)c3CC2)cn1 | -3.46%
COc1ccccc1C(=O)N1CCN(CCc2scnc2C)CC1 | 1.79%
CC(C)Nc1nc(O)cc(C2CC(=O)N(Cc3ccccc3)C2)n1 (stereo not given) | -28.5%
COc1cccc(C(=O)NC(c2ccccn2)C2CCC(CN)CC2)c1 (stereo not given) | -9.33%
NC(=O)C1CCN(S(=O)(=O)c2cnn(-c3ccccc3)c2)C1 (stereo not given) | 7.68%
NC(=O)[C@@H]1CCCN1C(=O)c1cn(C/C=C/c2ccccc2)nn1 | 2.32%
CSCc1nc(CNC(=O)C2CCCN(C(=O)N(C)C)C2)cs1 (stereo not given) | -3.99%
CCNC(=O)CNC(=O)Nc1cccc(Cl)c1SC(F)F | -1.76%
